{"source": "ChEMBL document CHEMBL1681713", "about": "“Lead detoxification activities and ADMET hepatotoxicities of a class of novel 5-(1-carbonyl-L-amino-acid)-2,2-dimethyl-[1,3]dithiolane-4-carboxylic acids” (Bioorg Med Chem Lett, 2011)", "key": {"Kidney [1]": {"tested_on": "Kidney", "test": "Detoxification activity against lead-induced toxicity in mouse assessed as reduction lead level in kidney per gram of organ at 0.2 mmol/kg, ip qd for 5 days measured 24 hrs last post dose by synchrotron X-ray fluorescence analysis", "format": "functional", "outline": "(§1)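 Lead-loaded mice were given normal saline vehicle (negative control) or test agent at 0.2, 0.4 or 0.6 mmol/kg. Lead was measured in liver, kidney, left femur and brain and reported as mean ± SD µg Pb/g organ against the NS group.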"}, "Kidney [2]": {"tested_on": "Kidney", "test": "Toxicity in mouse assessed as effect on calcium level in kidney per gram of organ at 0.4 mmol/kg, ip qd for 5 days", "format": "organism-based", "conditions": "in vivo, 120 h"}, "[3]": {"test": "Detoxification activity against lead-induced toxicity in mouse assessed as reduction lead level in urine at 0.4 mmol/kg, ip qd for 5 days measured 24 hrs last post dose by synchrotron X-ray fluorescence analysis", "format": "functional", "outline": "(§2)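 Lead-loaded mice were given normal saline vehicle, DL-penicillamine or NaDMS (positive controls), or test agent, each at 0.4 mmol/kg; n = 12 per group. Lead was measured in feces and urine and reported as mean ± SD µg Pb/g excrement against the NS group.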"}, "Liver [4]": {"tested_on": "Liver", "test": "Detoxification activity against lead-induced toxicity in mouse assessed as reduction lead level in liver per gram of organ at 0.6 mmol/kg, ip qd for 5 days measured 24 hrs last post dose by synchrotron X-ray fluorescence analysis", "format": "functional", "outline": "as §1"}, "Kidney [5]": {"tested_on": "Kidney", "test": "Toxicity in mouse assessed as effect on manganese level in kidney per gram of organ at 0.4 mmol/kg, ip qd for 5 days", "format": "organism-based", "conditions": "in vivo, 120 h"}, "Kidney [6]": {"tested_on": "Kidney", "test": "Toxicity in mouse assessed as effect on zinc level in kidney per gram of organ at 0.4 mmol/kg, ip qd for 5 days", "format": "organism-based", "conditions": "in vivo, 120 h"}, "Kidney [7]": {"tested_on": "Kidney", "test": "Toxicity in mouse assessed as effect on copper level in kidney per gram of organ at 0.4 mmol/kg, ip qd for 5 days", "format": "organism-based", "conditions": "in vivo, 120 h"}, "Brain [8]": {"tested_on": "Brain", "test": "Toxicity in mouse assessed as effect on zinc level in brain per gram of organ at 0.4 mmol/kg, ip qd for 5 days", "format": "organism-based", "conditions": "in vivo, 120 h"}, "Brain [9]": {"tested_on": "Brain", "test": "Detoxification activity against lead-induced toxicity in mouse assessed as reduction lead level in brain per gram of organ at 0.2 mmol/kg, ip qd for 5 days measured 24 hrs last post dose by synchrotron X-ray fluorescence analysis", "format": "functional", "outline": "as §1"}, "Kidney [10]": {"tested_on": "Kidney", "test": "Detoxification activity against lead-induced toxicity in mouse assessed as reduction lead level in kidney per gram of organ at 0.4 mmol/kg, ip qd for 5 days measured 24 hrs last post dose by synchrotron X-ray fluorescence analysis", "format": "functional", "outline": "as §1"}, "Brain [11]": {"tested_on": "Brain", "test": "Detoxification activity against lead-induced toxicity in mouse assessed as reduction lead level in brain per gram of organ at 0.4 mmol/kg, ip qd for 5 days measured 24 hrs last post dose by synchrotron X-ray fluorescence analysis", "format": "functional", "outline": "as §1"}, "Brain [12]": {"tested_on": "Brain", "test": "Toxicity in mouse assessed as effect on manganese level in brain per gram of organ at 0.4 mmol/kg, ip qd for 5 days", "format": "organism-based", "conditions": "in vivo, 120 h"}, "Liver [13]": {"tested_on": "Liver", "test": "Detoxification activity against lead-induced toxicity in mouse assessed as reduction lead level in liver per gram of organ at 0.2 mmol/kg, ip qd for 5 days measured 24 hrs last post dose by synchrotron X-ray fluorescence analysis", "format": "functional", "outline": "as §1"}, "Brain [14]": {"tested_on": "Brain", "test": "Toxicity in mouse assessed as effect on copper level in brain per gram of organ at 0.4 mmol/kg, ip qd for 5 days", "format": "organism-based", "conditions": "in vivo, 120 h"}, "Liver [15]": {"tested_on": "Liver", "test": "Toxicity in mouse assessed as effect on iron level in liver per gram of organ at 0.4 mmol/kg, ip qd for 5 days", "format": "organism-based", "conditions": "in vivo, 120 h"}, "Femur [16]": {"tested_on": "Femur", "test": "Detoxification activity against lead-induced toxicity in mouse assessed as reduction lead level in femurs per gram of organ at 0.6 mmol/kg, ip qd for 5 days measured 24 hrs last post dose by synchrotron X-ray fluorescence analysis", "format": "functional", "outline": "as §1"}, "Femur [17]": {"tested_on": "Femur", "test": "Detoxification activity against lead-induced toxicity in mouse assessed as reduction lead level in femurs per gram of organ at 0.4 mmol/kg, ip qd for 5 days measured 24 hrs last post dose by synchrotron X-ray fluorescence analysis", "format": "functional", "outline": "as §1"}, "Mus musculus": {"tested_on": "Mus musculus", "test": "Toxicity in mouse assessed as change in bodyweight at 0.4 mmol/kg, ip qd for 5 days", "format": "organism-based", "conditions": "in vivo, 120 h", "outline": "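Lead-loaded mice were given normal saline vehicle or test agent at 0.4 mmol/kg. Body weights were recorded and compared with the NS group to assess growth.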"}, "Femur [18]": {"tested_on": "Femur", "test": "Detoxification activity against lead-induced toxicity in mouse assessed as reduction lead level in femurs per gram of organ at 0.2 mmol/kg, ip qd for 5 days measured 24 hrs last post dose by synchrotron X-ray fluorescence analysis", "format": "functional", "outline": "as §1"}, "Liver [19]": {"tested_on": "Liver", "test": "Toxicity in mouse assessed as effect on calcium level in liver per gram of organ at 0.4 mmol/kg, ip qd for 5 days", "format": "organism-based", "conditions": "in vivo, 120 h"}, "Kidney [20]": {"tested_on": "Kidney", "test": "Toxicity in mouse assessed as effect on iron level in kidney per gram of organ at 0.4 mmol/kg, ip qd for 5 days", "format": "organism-based", "conditions": "in vivo, 120 h"}, "Liver [21]": {"tested_on": "Liver", "test": "Toxicity in mouse assessed as effect on manganese level in liver per gram of organ at 0.4 mmol/kg, ip qd for 5 days", "format": "organism-based", "conditions": "in vivo, 120 h"}, "Brain [22]": {"tested_on": "Brain", "test": "Toxicity in mouse assessed as effect on calcium level in brain per gram of organ at 0.4 mmol/kg, ip qd for 5 days", "format": "organism-based", "conditions": "in vivo, 120 h"}, "Brain [23]": {"tested_on": "Brain", "test": "Detoxification activity against lead-induced toxicity in mouse assessed as reduction lead level in brain per gram of organ at 0.6 mmol/kg, ip qd for 5 days measured 24 hrs last post dose by synchrotron X-ray fluorescence analysis", "format": "functional", "outline": "as §1"}, "Brain [24]": {"tested_on": "Brain", "test": "Toxicity in mouse assessed as effect on iron level in brain per gram of organ at 0.4 mmol/kg, ip qd for 5 days", "format": "organism-based", "conditions": "in vivo, 120 h"}, "Liver [25]": {"tested_on": "Liver", "test": "Toxicity in mouse assessed as effect on copper level in liver per gram of organ at 0.4 mmol/kg, ip qd for 5 days", "format": "organism-based", "conditions": "in vivo, 120 h"}, "[26]": {"test": "Detoxification activity against lead-induced toxicity in mouse assessed as reduction lead level in feces at 0.4 mmol/kg, ip qd for 5 days measured 24 hrs last post dose by synchrotron X-ray fluorescence analysis", "format": "functional", "outline": "as §2"}, "Kidney [27]": {"tested_on": "Kidney", "test": "Detoxification activity against lead-induced toxicity in mouse assessed as reduction lead level in kidney per gram of organ at 0.6 mmol/kg, ip qd for 5 days measured 24 hrs last post dose by synchrotron X-ray fluorescence analysis", "format": "functional", "outline": "as §1"}, "Liver [28]": {"tested_on": "Liver", "test": "Toxicity in mouse assessed as effect on zinc level in liver per gram of organ at 0.4 mmol/kg, ip qd for 5 days", "format": "organism-based", "conditions": "in vivo, 120 h"}, "Liver [29]": {"tested_on": "Liver", "test": "Detoxification activity against lead-induced toxicity in mouse assessed as reduction lead level in liver per gram of organ at 0.4 mmol/kg, ip qd for 5 days measured 24 hrs last post dose by synchrotron X-ray fluorescence analysis", "format": "functional", "outline": "as §1"}}}
{"compound": "CC1(C)SC(C(=O)O)C(C(=O)N[C@@H](CC(=O)O)C(=O)O)S1", "note": "(stereo not given in full)", "values": [{"measurement": "Activity", "setting": "Kidney [1]", "result": 7.68, "unit": "µg/g"}, {"measurement": "Activity", "setting": "Kidney [2]", "result": 76.47, "unit": "µg/g"}, {"measurement": "Activity", "setting": "[3]", "result": 2.83, "unit": "µg/g"}, {"measurement": "Activity", "setting": "Liver [4]", "result": 2.77, "unit": "µg/g"}, {"measurement": "Activity", "setting": "Kidney [5]", "result": 1.32, "unit": "µg/g"}, {"measurement": "Activity", "setting": "Kidney [6]", "result": 27.89, "unit": "µg/g"}, {"measurement": "Activity", "setting": "Kidney [7]", "result": 3.53, "unit": "µg/g"}, {"measurement": "Activity", "setting": "Brain [8]", "result": 34.8, "unit": "µg/g"}, {"measurement": "Activity", "setting": "Brain [9]", "result": 1.69, "unit": "µg/g"}, {"measurement": "Activity", "setting": "Kidney [10]", "result": 7.09, "unit": "µg/g"}, {"measurement": "Activity", "setting": "Brain [11]", "result": 1.22, "unit": "µg/g"}, {"measurement": "Activity", "setting": "Brain [12]", "result": 0.78, "unit": "µg/g"}, {"measurement": "Activity", "setting": "Liver [13]", "result": 5.81, "unit": "µg/g"}, {"measurement": "Activity", "setting": "Brain [14]", "result": 2.4, "unit": "µg/g"}, {"measurement": "Activity", "setting": "Liver [15]", "result": 154.86, "unit": "µg/g"}, {"measurement": "Activity", "setting": "Femur [16]", "result": 9.64, "unit": "µg/g"}, {"measurement": "Activity", "setting": "Femur [17]", "result": 11.1, "unit": "µg/g"}, {"measurement": "Activity", "setting": "Mus musculus", "result": 31.1, "unit": "g"}, {"measurement": "Activity", "setting": "Femur [18]", "result": 17.21, "unit": "µg/g"}, {"measurement": "Activity", "setting": "Liver [19]", "result": 59.89, "unit": "µg/g"}, {"measurement": "Activity", "setting": "Kidney [20]", "result": 93.98, "unit": "µg/g"}, {"measurement": "Activity", "setting": "Liver [21]", "result": 1.35, "unit": "µg/g"}, {"measurement": "Activity", "setting": "Brain [22]", "result": 68.28, "unit": "µg/g"}, {"measurement": "Activity", "setting": "Brain [23]", "result": 0.84, "unit": "µg/g"}, {"measurement": "Activity", "setting": "Brain [24]", "result": 56.37, "unit": "µg/g"}, {"measurement": "Activity", "setting": "Liver [25]", "result": 3.61, "unit": "µg/g"}, {"measurement": "Activity", "setting": "[26]", "result": 4.8, "unit": "µg/g"}, {"measurement": "Activity", "setting": "Kidney [27]", "result": 5.9, "unit": "µg/g"}, {"measurement": "Activity", "setting": "Liver [28]", "result": 37.69, "unit": "µg/g"}, {"measurement": "Activity", "setting": "Liver [29]", "result": 3.82, "unit": "µg/g"}]}
